Active and inactive are the calls of the source. Unless noted, the rule behind the calls is not given here.

From ChEMBL document CHEMBL5346963, “Innovative Strategy toward Mutant CFTR Rescue in Cystic Fibrosis: Design and Synthesis of Thiadiazole Inhibitors of the E3 Ligase RNF5” (J Med Chem, 2023) come the findings set out here.

Data set [1] deals with CFBE41o-. Kind of data set: Induction of autophagy in human CFBE41o- cells harbouring CFTR F508del mutant assessed as increase in number of autophagic vacuoles at 5 uM incubated for 24 hrs by confocal microscopy based analysis. Type of data set: functional, cell-based. The procedure, abridged: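 CFBE41o– F508del/HS-YFP cells (50,000/well) were treated 24 h with compound (5 μM), VX-809 (1 μM) or DMSO. SAR405 (2 μM) and torin1 (20 nM) were added near the end of incubation. Cells were then loaded with 50 μM MDC in PBS for 10 min at 37 °C, washed, and imaged. MDC spot number was normalized to control. n = 3; ANOVA with Dunnett test.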

Data set [2] has as its system CFBE41o-. Kind of data set: Antiproliferative activity against human CFBE41o- cells harbouring CFTR F508del mutant/HS-YFP at 5 uM incubated for 48 hrs. The data set is classed as toxicity, cell-based. In a few lines: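 Cells plated at 5000/well and treated after 6 h with compound (5 μM) or DMSO. Cell-covered area was followed by the YFP signal over 48 h on a high-content imager. Means ± SEM, n = 6. Three independent experiments; ANOVA with Dunnett test.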

The subject of data set [3] is Cystic fibrosis transmembrane conductance regulator (Homo sapiens), P13569 [F508del]. Kind of data set: Corrector activity at CFTR F508del mutant in human CFBE41o- cells assessed as increase in CFTR mutant activity at 5 uM in presence of VX-445 incubated for 24 hrs. The data set is classed as cell-based. In a few lines: (§1)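 CFBE41o– cells stably expressing F508del-CFTR and HS-YFP were treated 24 h after seeding; DMSO and VX-809 (1 μM) served as controls. Cells were stimulated 25 min with forskolin (20 μM) plus VX-770 (1 μM). YFP was read for 2 s before and 12 s after iodide injection. Initial slope came from an exponential fit of the final 11 s. Three independent experiments.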

The test system is the same in data set [4]. Kind of data set: Corrector activity at CFTR F508del mutant in human CFBE41o- cells assessed as increase in CFTR mutant activity at 5 uM in presence of VX-809 incubated for 24 hrs. Type of data set: cell-based. The procedure, abridged: as §1
The target in data set [5] is Cystic fibrosis transmembrane conductance regulator (Homo sapiens, UniProt P13569, F508DEL). Kind of data set: Corrector activity at CFTR F508del mutant in human CFBE41o- cells incubated for 25 mins by microplate reader based analysis. Type of data set: cell-based. In a few lines:
as §1

Data set [6] in a line: Aggregation property of the compound in PBS buffer at pH 7.5 by 1D 1H-NMR analysis. Type of data set: physicochemical. In a few lines:
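Solubility by 1H 1D NMR and aggregation by WaterLOGSY at 298 K in PBS pH 7.5 with 1 μM ZnCl2, 1 mM DTT, 10% D2O, 1% DMSO-d6. Theoretical concentrations 20, 50 and 100 μM, with 200 μM 4-trifluoromethyl benzoic acid as internal reference. WaterLOGSY: mixing time 1.7 s, relaxation delay 2 s, 256 scans.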

Sequence of Cystic fibrosis transmembrane conductance regulator (Homo sapiens), P13569 [F508del] (P13569 as listed by the source): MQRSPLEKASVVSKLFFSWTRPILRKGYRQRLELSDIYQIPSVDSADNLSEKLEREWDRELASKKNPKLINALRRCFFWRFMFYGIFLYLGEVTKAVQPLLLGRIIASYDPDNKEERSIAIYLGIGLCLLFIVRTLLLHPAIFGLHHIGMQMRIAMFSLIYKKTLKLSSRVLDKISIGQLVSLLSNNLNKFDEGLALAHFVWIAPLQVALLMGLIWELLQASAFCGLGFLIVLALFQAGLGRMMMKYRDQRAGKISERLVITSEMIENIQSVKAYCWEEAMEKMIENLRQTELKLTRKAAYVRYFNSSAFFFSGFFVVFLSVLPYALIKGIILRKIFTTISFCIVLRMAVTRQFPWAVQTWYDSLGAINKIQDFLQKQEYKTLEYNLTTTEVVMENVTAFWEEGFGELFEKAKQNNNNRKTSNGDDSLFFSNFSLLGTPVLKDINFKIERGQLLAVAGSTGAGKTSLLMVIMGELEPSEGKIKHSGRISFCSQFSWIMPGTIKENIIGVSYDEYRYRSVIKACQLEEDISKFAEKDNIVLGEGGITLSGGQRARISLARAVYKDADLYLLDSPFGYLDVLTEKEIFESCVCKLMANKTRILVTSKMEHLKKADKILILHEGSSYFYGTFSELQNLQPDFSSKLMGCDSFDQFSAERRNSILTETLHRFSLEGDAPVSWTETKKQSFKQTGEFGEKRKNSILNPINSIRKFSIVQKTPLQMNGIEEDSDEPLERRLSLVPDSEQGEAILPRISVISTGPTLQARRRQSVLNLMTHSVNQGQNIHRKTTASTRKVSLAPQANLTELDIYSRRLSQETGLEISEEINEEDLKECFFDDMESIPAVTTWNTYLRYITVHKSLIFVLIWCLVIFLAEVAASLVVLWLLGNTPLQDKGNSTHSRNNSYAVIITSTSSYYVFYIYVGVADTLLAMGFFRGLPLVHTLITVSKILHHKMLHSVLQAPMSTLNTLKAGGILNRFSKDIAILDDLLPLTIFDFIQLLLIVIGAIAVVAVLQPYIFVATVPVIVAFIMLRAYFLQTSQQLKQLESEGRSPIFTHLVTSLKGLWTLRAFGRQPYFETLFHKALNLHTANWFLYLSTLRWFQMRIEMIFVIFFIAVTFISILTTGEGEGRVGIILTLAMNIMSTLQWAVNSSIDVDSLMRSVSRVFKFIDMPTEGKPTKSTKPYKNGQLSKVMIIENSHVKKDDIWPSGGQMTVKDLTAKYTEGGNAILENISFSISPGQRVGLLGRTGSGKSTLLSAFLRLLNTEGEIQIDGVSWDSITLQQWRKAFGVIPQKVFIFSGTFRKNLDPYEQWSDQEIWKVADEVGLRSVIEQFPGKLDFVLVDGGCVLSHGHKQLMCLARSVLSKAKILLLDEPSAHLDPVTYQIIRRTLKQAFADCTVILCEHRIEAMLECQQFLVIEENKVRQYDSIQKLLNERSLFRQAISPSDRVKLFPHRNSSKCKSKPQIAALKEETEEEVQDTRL
Sequence of Cystic fibrosis transmembrane conductance regulator (P13569 as listed by the source): as above

With `Cc1ns/c(=N\C(=N\c2ccccc2)c2ccccc2)n1Cc1ccccc1`, the outcome (in the data set with CFBE41o- [1]; in data set [3]; in data set [4]) was Active. Besides, the Activity result with CFBE41o- [2] was “Non-Toxic”; in data set [6], “Not Active”. In addition, in data set [5], a half-maximal effect (EC50) was put at 2600 nM.
